Measured values published in ChEMBL document CHEMBL1124520, “New kelatorphan-related inhibitors of enkephalin metabolism: improved antinociceptive properties” (J Med Chem, 1989).

Key:
[1] = target: T1, Aminopeptidase N (Sus scrofa, UniProt P15145); experiment: Inhibition of Aminopeptidase N activity in pig kidney with 10 nM [3H]Leu-enkephalin as substrate; format: tissue-based
T1 sequence (P15145 whole entry): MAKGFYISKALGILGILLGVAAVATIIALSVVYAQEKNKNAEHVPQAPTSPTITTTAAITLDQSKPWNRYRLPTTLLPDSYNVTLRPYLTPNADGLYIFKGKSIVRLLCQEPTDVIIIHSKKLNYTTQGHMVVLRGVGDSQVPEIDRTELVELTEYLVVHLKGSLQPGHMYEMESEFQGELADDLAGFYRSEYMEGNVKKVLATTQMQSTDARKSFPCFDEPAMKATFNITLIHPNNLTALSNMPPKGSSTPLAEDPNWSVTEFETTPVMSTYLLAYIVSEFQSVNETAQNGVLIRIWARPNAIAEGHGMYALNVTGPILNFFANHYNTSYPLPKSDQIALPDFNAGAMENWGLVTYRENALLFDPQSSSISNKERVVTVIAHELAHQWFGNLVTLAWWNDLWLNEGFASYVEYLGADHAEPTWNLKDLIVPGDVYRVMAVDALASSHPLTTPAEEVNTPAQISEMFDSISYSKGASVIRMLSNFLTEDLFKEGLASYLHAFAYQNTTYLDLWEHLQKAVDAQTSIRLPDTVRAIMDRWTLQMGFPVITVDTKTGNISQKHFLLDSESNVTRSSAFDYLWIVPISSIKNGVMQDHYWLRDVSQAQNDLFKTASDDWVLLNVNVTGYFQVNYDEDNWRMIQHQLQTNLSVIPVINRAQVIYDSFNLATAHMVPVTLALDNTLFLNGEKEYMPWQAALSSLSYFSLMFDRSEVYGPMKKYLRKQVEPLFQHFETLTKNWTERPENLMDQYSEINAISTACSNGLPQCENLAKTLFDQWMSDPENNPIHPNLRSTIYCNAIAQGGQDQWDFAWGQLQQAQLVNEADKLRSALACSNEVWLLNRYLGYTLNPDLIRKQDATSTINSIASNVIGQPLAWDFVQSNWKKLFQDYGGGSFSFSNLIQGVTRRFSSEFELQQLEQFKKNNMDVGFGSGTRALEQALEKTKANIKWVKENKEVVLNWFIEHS
Summary of the method: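 Commercial aminopeptidase N, used unpurified. Enzyme preincubated 15 min at 25 °C with or without rising inhibitor concentrations in 50 mM Tris-HCl. [3H]Leu-enkephalin (Km 50 μM) added to 10 nM final. Stopped after 30 min with HCl; tritiated metabolites separated on polystyrene beads. IC50 from log-probit of five concentrations, mean ± SEM of three independent experiments.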

[2] = target: T2, Neprilysin (Oryctolagus cuniculus, UniProt P08049); experiment: Inhibition of neutral endopeptidase activity in rabbit kidney with 20 nM [3H]D-Ala2-Leu-enkephalin as substrate
T2 sequence (P08049 whole entry): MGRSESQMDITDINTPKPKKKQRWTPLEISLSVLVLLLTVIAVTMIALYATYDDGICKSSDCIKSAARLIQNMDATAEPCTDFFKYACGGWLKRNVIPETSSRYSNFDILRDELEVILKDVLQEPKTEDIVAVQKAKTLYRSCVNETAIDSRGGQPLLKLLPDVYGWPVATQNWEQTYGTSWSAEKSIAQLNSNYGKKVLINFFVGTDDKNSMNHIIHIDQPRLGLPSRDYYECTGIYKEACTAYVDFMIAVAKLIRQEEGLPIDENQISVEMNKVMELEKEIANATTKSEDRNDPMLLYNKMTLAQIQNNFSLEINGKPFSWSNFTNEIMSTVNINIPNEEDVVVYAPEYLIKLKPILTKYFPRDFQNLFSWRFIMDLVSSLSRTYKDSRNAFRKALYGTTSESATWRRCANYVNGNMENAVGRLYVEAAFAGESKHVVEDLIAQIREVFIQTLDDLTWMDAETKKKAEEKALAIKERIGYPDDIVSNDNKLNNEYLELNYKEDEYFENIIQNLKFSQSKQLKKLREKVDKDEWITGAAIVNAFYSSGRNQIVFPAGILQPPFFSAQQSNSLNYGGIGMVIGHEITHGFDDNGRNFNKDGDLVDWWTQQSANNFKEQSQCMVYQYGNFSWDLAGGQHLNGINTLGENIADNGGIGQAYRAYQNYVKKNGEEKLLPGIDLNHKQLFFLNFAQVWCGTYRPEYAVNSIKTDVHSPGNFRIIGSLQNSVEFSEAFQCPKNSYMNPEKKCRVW
Summary of the method: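 NEP purified to homogeneity from rabbit kidney, 1 pmol/100 μL final, preincubated 15 min at 25 °C in 50 mM Tris-HCl with or without inhibitor. [3H]-D-Ala2-Leu-enkephalin (Km 30 μM) added at 20 nM final. Reaction stopped at 30 min with 0.5 M HCl; products separated on polystyrene beads. IC50 from log-probit of five concentrations, mean ± SEM of three experiments.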

[3] = Inhibition of dipeptidyl amino peptidase activity in rat brain with 10 nM [3H]Leu-enkephalin as substrate; format: tissue-based
Summary of the method: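 Membrane-bound dipeptidylaminopeptidase purified from rat brain. Preincubated 15 min at 25 °C in 50 mM Tris-HCl with or without inhibitor. […] IC50 by log-probit over five inhibitor concentrations; mean ± SEM, three independent experiments.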

[4] = test system: Mus musculus; experiment: Analgesic effect when injected intracerebroventricularly at 50 (microg); format: functional
Summary of the method: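 Male Swiss mice (23–25 g), icv dose of 50 μg in 10 μL saline, n = 10 per group. Hot plate at 55 ± 0.5 °C; jump latency read 15 min after injection, cutoff 240 s. Compared with vehicle controls by ANOVA and Bonferroni test. % analgesia = (experimental − control latency)/(240 s − control latency).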

| IC50 [1] | IC50 [2] | IC50 [3] | Structure (SMILES) | Analgesia [4] | Latency time [4] |
| --- | --- | --- | --- | --- | --- |
| 500 nM | 51.5 nM | 250 nM | O=C(O)CCCCNC(=O)C(CC(=O)NO)Cc1ccccc1 (configuration not stated) |  |  |
| 1500 nM | 27.5 nM | 150 nM | O=C(O)CCCNC(=O)C(CC(=O)NO)Cc1ccccc1 (configuration not stated) |  |  |
| 2000 nM |  | 21 nM | O=C(O)CNC(=O)C(CC(=O)NO)Cc1ccccc1 (configuration not stated) |  |  |
| 445 nM | 2 nM | 10 nM | CC(CC(=O)O)NC(=O)C(CC(=O)NO)Cc1ccccc1 (stereo in doubt; 6) | 20.5% | 124 s |
| 670 nM | 2.4 nM | 36 nM | O=C(O)CCNC(=O)C(CC(=O)NO)Cc1ccccc1 (configuration not stated) | 21.5% | 125.3 s |
| 350 nM | 1.7 nM | 0.9 nM | CC(CC(=O)O)NC(=O)C(CC(=O)NO)Cc1ccccc1 (stereo in doubt; C) |  |  |
| 360 nM | 2.3 nM | 23 nM | CC(CNC(=O)C(CC(=O)NO)Cc1ccccc1)C(=O)O (configuration not stated) | 46.6% | 162.3 s |
|  | 13 nM | 17.5 nM | CC(NC(=O)C(CC(=O)NO)Cc1ccccc1)C(C)C(=O)O (stereo in doubt; 11B) |  |  |

The remaining lines, values behind:

| Structure (SMILES) | IC50 [1] | IC50 [2] | IC50 [3] | Analgesia [4] | Latency time [4] |
| --- | --- | --- | --- | --- | --- |
| O=C(O)C[C@H](Cc1ccccc1)NC(=O)[C@H](CC(=O)NO)Cc1ccccc1 | 1430 nM | 7.6 nM | 28.5 nM |  |  |
| CC(NC(=O)C(CC(=O)NO)Cc1ccccc1)C(C)C(=O)O (stereo in doubt; 11A) |  | 26.5 nM | 10.5 nM |  |  |
| O=C(O)C[C@H](NC(=O)[C@@H](CC(=O)NO)Cc1ccccc1)c1ccccc1 (racemic) | 32.5 nM | 2.9 nM | 2.6 nM | 62.1% | 184.8 s |
| CN(C(=O)C(CC(=O)NO)Cc1ccccc1)C(Cc1ccccc1)C(=O)O (configuration not stated) | 120 nM | 150 nM | 2.3 nM |  |  |
| O=C(CC(Cc1ccccc1)C(=O)NCC(Cc1ccccc1)C(=O)O)NO (configuration not stated) | 71.5 nM | 1.8 nM | 2.5 nM | 39.4% | 151.8 s |
| C[C@H](NC(=O)[C@@H](CC(=O)NO)Cc1ccccc1)C(=O)O [KELATORPHAN] |  |  |  | 50% | 167.2 s |
| O=C(CC(Cc1ccccc1)C(=O)NC(Cc1ccccc1)C(=O)O)NO (configuration not stated) | 130 nM |  |  |  |  |
| O=C(O)C[C@H](NC(=O)[C@H](CC(=O)NO)Cc1ccccc1)c1ccccc1 | 400 nM | 3 nM | 7.2 nM |  |  |
| O=C(O)C[C@H](Cc1ccccc1)NC(=O)[C@@H](CC(=O)NO)Cc1ccccc1 (racemic) | 22.5 nM | 3 nM | 0.46 nM | 68.2% | 193.7 s |
